In series [1] the target is T1, C-C chemokine receptor type 5 (Homo sapiens, UniProt P51681). Put plainly: Antagonist activity at CCR5 (unknown origin) expressed in HOS cells co-expressing Gqi-5 assessed as inhibition CCL5-stimulated Ca2+ mobilization by calcium mobilization assay. The format is functional, cell-based. In short, it runs like this: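 HOS-CCR5 cells transfected with Gqi5, used 48 h post-transfection and loaded with Fluo4-AM for 45 min. Compound preincubated 15 min, then CCL5 (20 μL of 200 nM) added after 16 s of reading.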
Background: Calcium flux is commonly read through the fluorescence of an indicator in the cells.
Target sequence in this assay (P51681 whole entry): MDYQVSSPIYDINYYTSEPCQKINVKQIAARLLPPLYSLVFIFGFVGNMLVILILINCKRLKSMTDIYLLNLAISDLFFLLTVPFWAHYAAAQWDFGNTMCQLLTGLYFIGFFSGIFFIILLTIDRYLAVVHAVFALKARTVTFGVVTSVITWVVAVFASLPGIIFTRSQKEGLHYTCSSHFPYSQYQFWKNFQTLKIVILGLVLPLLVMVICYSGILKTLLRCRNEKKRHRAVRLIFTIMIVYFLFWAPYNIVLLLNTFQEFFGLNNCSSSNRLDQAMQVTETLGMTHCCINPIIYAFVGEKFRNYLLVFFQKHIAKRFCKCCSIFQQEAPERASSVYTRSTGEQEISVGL

Series [2] concerns the target T2, Mu-type opioid receptor (Mus musculus, UniProt P42866). The series can be described thus: Displacement of [3H]-naloxone from mouse MOR expressed in CHO cells incubated for 1.5 hrs by competitive radioligand binding assay. It is filed as cell-based. In short, it runs like this: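 Mouse MOR CHO membranes (30 μg) with [3H]naloxone and test compound in TME buffer (50 mM Tris, 3 mM MgCl2, 0.2 mM EGTA, pH 7.4), 1.5 h at 30 °C, then filtered. IC50 converted to Ki by Cheng–Prusoff.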
(In general: Displacement assays read how much labelled ligand stays bound in the presence of the test substance.)

Series [3] concerns the target Mu-type opioid receptor (Mus musculus) (UniProt P42866). The series can be described thus: Agonist activity at mouse MOR expressed in CHO cell membranes assessed as stimulation of [35S]-GTPgammaS binding measured after 1 hr by scintillation counting analysis relative to DAMGO. It is filed as functional. Conditions: Cell membrane.
In series [4] the target is T2, Mu-type opioid receptor. Put plainly: Antagonist activity at mouse MOR expressed in CHO cells assessed as inhibition of DAMGO-induced calcium mobilization preincubated for 60 mins measured after 15 mins by calcium mobilization assay. The format is functional, cell-based. In short, it runs like this: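 mMOR-CHO cells transfected with Gα for 4 h, plated and cultured 24 h. Triplicates; IC50 by nonlinear regression.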

Series [5] can be described thus: Cytotoxicity against human GHOST CCR5 cells assessed as reduction in cell viability measured after 6 days by XTT assay. The format is toxicity, cell-based. Conditions: time 6 day, read-out: TC50. The method, boiled down:
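GHOST CCR5 cells treated in triplicate at the same 6 concentrations without virus, 6 days at 37 °C. XTT/PMS added for 4 h at 37 °C and absorbance read at 450 nm (650 nm reference).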
(In general: Tetrazolium dyes change colour on reduction, which living cells bring about.)

Series [6] deals with C-C chemokine receptor type 5 (Macaca mulatta, UniProt P61813). The series can be described thus: Displacement of […] from recombinant rhesus macaque CCR5 expressed in Chem-1 cells by competitive radioligand binding assay. The format is cell-based. In short, it runs like this:
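Rhesus CCR5 Chem-1 membranes (3 μg) in HEPES buffer pH 7.4 with 0.2% BSA, 0.10 nM [125I]MIP-1α and six concentrations from 0.1 nM to 10 μM, 90 min at 25 °C. Nonspecific binding with 0.1 μM MIP-1β; filters counted. Ki by Cheng–Prusoff (KD 0.31 nM, historical value).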

For series [7], the target named is T1, C-C chemokine receptor type 5. Put plainly: Agonist activity at CCR5 (unknown origin) expressed in HOS cells co-expressing Gqi-5 assessed as stimulation of Ca2+ mobilization by calcium mobilization assay. It is filed as functional, cell-based. In short, it runs like this:
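HOS-CCR5 cells transiently transfected with Gqi5, used 48 h later. Fluo4-AM loaded 45 min, compounds added, plate read 120 s at ex494/em516. Agonist arm: compound response recorded against CCL5 under the same conditions.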
Target sequence in this assay (P51681 whole entry, looked up): as the sequence (P51681 whole entry) above

The target is the same in series [8]. Put plainly: Inhibition of CCR5-mediated Luc-expressing HIV1 BaL Env-pseudotype virus infection in PHA-stimulated CCR5 expressing leukocytes containing human PBMC assessed as inhibition of viral entry in presence of 10 nM […] by measuring luminescence at 100 nM pretreated for 1 hr before infection measured after 2 days of infection. It is filed as cell-based. To be noted: filed as antagonist. In short, it runs like this:
(§1)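 Compound 100 nM added 1 h before infection with BaL Env-pseudotyped luciferase virus (50 pg p24/10^6 cells) in 24-well plates. Lysate luciferase measured; RLU normalized to infected untreated cells.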
Target sequence in this assay (P51681 whole entry, looked up): as the sequence (P51681 whole entry) above

Series [9] shares this target. The series can be described thus: Inhibition of CCR5-mediated Luc-expressing HIV1 BaL Env-pseudotype virus infection in CCR5 expressing leukocytes containing human PBMC assessed as inhibition of viral entry by measuring luminescence pretreated for 1 hr before infection measured after 2 days of infection. It is filed as cell-based. To be noted: filed as antagonist. The method, boiled down:
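[…] donor PBMCs, 2×10^5/well, in RPMI with 20 U/mL IL-2. Compound added 1 h before infection with BaL Env-pseudotyped luciferase virus (1.5 ng p24/well) and kept in culture. Luminescence read after 2 days.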
Target sequence in this assay (P51681 whole entry, looked up): as the sequence (P51681 whole entry) above

For series [10], the target named is T2, Mu-type opioid receptor. The series can be described thus: Agonist activity at mouse MOR expressed in CHO cells coexpressing Gqi5 assessed as inhibition of DAMGO-induced calcium mobilization preincubated for 60 mins measured after 15 mins by calcium mobilization assay. The format is functional, cell-based. In short, it runs like this:
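CHO cells stably expressing mouse MOR, transfected with Gαq15 for 4 h, plated 10,000 cells/well and cultured 24 h. […] Calcium fluorescence read ex494/em516. Triplicate per concentration; IC50 by nonlinear regression.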

In series [11] the target is T1, C-C chemokine receptor type 5. Put plainly: Inhibition of CCR5-mediated Luc-expressing HIV1 BaL Env-pseudotype virus infection in PHA-stimulated CCR5 expressing leukocytes containing human PBMC assessed as inhibition of viral entry by measuring luminescence at 100 nM pretreated for 1 hr before infection measured after 2 days of infection. It is filed as cell-based. The method, boiled down:
as §1
Target sequence in this assay (P51681 whole entry, looked up): as the sequence (P51681 whole entry) above

Series [12] in a line: Therapeutic index, ratio of TC50 for human GHOST CCR5 cells to EC50 for inhibition of CCR5-mediated HIV-1 Bal entry in human GHOST CCR5 cells. It is filed as toxicity, cell-based. Conditions: read-out: TI. In short, it runs like this: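 GHOST-CCR5 cells plated at 1×10^4/well, cultured 24 h, then compounds at 6 concentrations (0.001–100 μM) in triplicate. Efficacy plates got HIV-1 BaL at a predetermined titer; 6 days at 37 °C. Supernatant RT activity measured by tritiated TTP incorporation on poly rA/oligo dT gives EC50. […] TI = TC50/EC50.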

The target in series [13] is T1, C-C chemokine receptor type 5. Put plainly: Inhibition of CCR5-mediated Luc-expressing HIV1 BaL Env-pseudotype virus infection in PHA-stimulated CCR5 expressing leukocytes containing human PBMC assessed as inhibition of viral entry in presence of 10 nM morphine by measuring luminescence at 100 nM pretreated for 1 hr before infection measured after 2 days of infection. The format is cell-based. Conditions: filed as antagonist. In short, it runs like this: as §1
Target sequence in this assay (P51681 whole entry, looked up): as the sequence (P51681 whole entry) above

Activity calls are given as the source filed them. The calls are words filed in the database; no cut-off is given here.

Sequence of Mu-type opioid receptor (Mus musculus) (P42866 whole entry): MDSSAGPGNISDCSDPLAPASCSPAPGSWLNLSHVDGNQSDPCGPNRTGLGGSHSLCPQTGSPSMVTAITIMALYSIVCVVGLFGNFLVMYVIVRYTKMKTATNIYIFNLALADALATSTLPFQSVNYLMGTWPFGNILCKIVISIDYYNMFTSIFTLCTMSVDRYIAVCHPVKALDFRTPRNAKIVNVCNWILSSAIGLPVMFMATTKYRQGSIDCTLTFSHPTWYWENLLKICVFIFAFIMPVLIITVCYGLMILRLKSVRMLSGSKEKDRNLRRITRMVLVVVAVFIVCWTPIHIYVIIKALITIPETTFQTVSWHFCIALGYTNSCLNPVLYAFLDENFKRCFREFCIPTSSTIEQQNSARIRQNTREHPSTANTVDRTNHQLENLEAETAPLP
T2 sequence (P42866 whole entry): as above

In general, IC50 refers to the concentration that gives 50% inhibition. The Ki is the dissociation constant of the complex between target and ligand, obtained from inhibition or displacement. Broadly, the Emax is the size of the effect at its maximum, as opposed to the concentration needed. Turning to `Cc1nnc(C(C)C)n1C1C[C@H]2CC[C@@H](C1)N2CC[C@H](NC(=O)C1CCC(F)(F)CC1)c1ccc(NC(=O)COCC(=O)NCCCCCCCNC(=O)COCC(=O)N[C@@H]2CC[C@@]3(O)[C@H]4Cc5ccc(O)c6c5[C@@]3(CCN4CC3CC3)[C@H]2O6)cc1` (some centres not stated), the IC50 in [1] worked out at 0.126 µM; in series [4], 0.04 µM. In series [2], the inhibition constant (Ki) was 0.0518 µM. The Emax in series [3] turned out to be 11.7%. The CC50 at 144 h in series [5] was more than 100 µM.
With `CNC(=O)COCC(=O)NCCCCCCCNC(=O)COCC(=O)NCCc1nnc(C(C)C)n1[C@@H]1C[C@H]2CC[C@@H](C1)N2CC[C@H](NC(=O)C1CCC(F)(F)CC1)c1ccccc1`, the inhibition constant Ki in [6] stood at 0.041 µM. Also, in series [7], the outcome was inactive.
As for `Cc1nnc(C(C)C)n1[C@@H]1C[C@H]2CC[C@@H](C1)N2CC[C@H](NC(=O)C1CCC(F)(F)CC1)c1ccccc1`, in series [5], the CC50 at 144 h is more than 0.5 µM.
As usually defined, the inhibition is the change of the read-out against control, counted positive when it falls. As a reminder, the EC50 is the midpoint of the concentration-response curve. Regarding `CC(C)c1nnc(CCNC(=O)COCC(=O)NCCCCCCCNC(=O)COCC(=O)N[C@@H]2CC[C@@]3(O)[C@H]4Cc5ccc(O)c6c5[C@@]3(CCN4CC3CC3)[C@H]2O6)n1C1C[C@H]2CC[C@@H](C1)N2CC[C@H](NC(=O)C1CCC(F)(F)CC1)c1ccccc1` (some centres not stated), the inhibition in series [8] was 69%; in [9] it was “Dose-Dependent Effect”; in series [11], 22%; in series [13], 55%. The IC50 came to 0.0575 µM in series [1] and 0.05 µM in series [4]. In series [10], the concentration for a half-maximal effect (EC50) turned out to be 0.0363 µM. The Ki in series [2] worked out at 0.00605 µM. Further, in series [12], the selectivity ratio is more than 1080. In addition, in series [7], the result was inactive. Moreover, in series [5], the CC50 at 144 h is more than 100 µM.
Consider `CC(C)c1nnc(CCNC(=O)COCC(=O)NCCCCCNC(=O)COCC(=O)N[C@@H]2CC[C@@]3(O)[C@H]4Cc5ccc(O)c6c5[C@@]3(CCN4CC3CC3)[C@H]2O6)n1C1C[C@H]2CC[C@@H](C1)N2CC[C@H](NC(=O)C1CCC(F)(F)CC1)c1ccccc1` (some centres not stated), for which the figures for the IC50 in series [1] and in [4] were 1.26 µM and 1.1 µM, respectively. Besides, the affinity in series [2] corresponds to a Ki of 0.00423 µM. In series [3], the maximal response (Emax) is 19.4%.
For `CC(C)c1nnc(CCNC(=O)COCC(=O)NCCCCCCCCCNC(=O)COCC(=O)N[C@@H]2CC[C@@]3(O)[C@H]4Cc5ccc(O)c6c5[C@@]3(CCN4CC3CC3)[C@H]2O6)n1C1C[C@H]2CC[C@@H](C1)N2CC[C@H](NC(=O)C1CCC(F)(F)CC1)c1ccccc1` (some centres not stated), the IC50 was found to be 0.965 µM in [1] and 0.0744 µM in series [4]. The affinity in series [2], expressed as Ki, was 0.0112 µM. Moreover, the maximum response (Emax) in [3] amounted to 4.27%.

These data come from ChEMBL document CHEMBL5042476, “Structure-Based Design and Development of Chemical Probes Targeting Putative MOR-CCR5 Heterodimers to Inhibit Opioid Exacerbated HIV-1 Infectivity” (J Med Chem, 2021).
